Screening data: PubChem BioAssay, The Scripps Research Institute Molecular Screening Center
Most compounds without a hit are left out; they make up all but 4.6% or so of the library.
OX1R antag-1 – OX1R (HCRTR1) antagonists, primary screen, fluorescence, CHO/OX1R cells, Fluo-8 calcium, orexin A; 330,000 compounds, 0.43% hits; Fluo-8 calcium fluorescence; AID 434989, 2010; inhibition, % at 5 µM;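 active = inhibition above its plate's threshold, mean inhibition of all tested compounds on the plate plus 3 SD, cut at about 37% in these data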;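 also: 0% = orexin A challenge wells and 100% = SB-334867-A antagonist wells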
GPR7 antagonist – GPR7 receptor antagonists, primary screen, cell-based, fluorescence, single concentration | Neuropeptides B/W receptor type 1 (Homo sapiens), P48145 | GPR7-expressing cells, fluorescence antagonist assay | inhibition, % at 4.4 µM | 290,000 compounds, 1.1% hits; in the data active = inhibition above about 16%, passing the limit was not always enough;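 also: cells stimulated with the agonist NPW; 0% = agonist with vehicle and 100% = vehicle without agonist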
Target sequence (P48145 whole entry, looked up): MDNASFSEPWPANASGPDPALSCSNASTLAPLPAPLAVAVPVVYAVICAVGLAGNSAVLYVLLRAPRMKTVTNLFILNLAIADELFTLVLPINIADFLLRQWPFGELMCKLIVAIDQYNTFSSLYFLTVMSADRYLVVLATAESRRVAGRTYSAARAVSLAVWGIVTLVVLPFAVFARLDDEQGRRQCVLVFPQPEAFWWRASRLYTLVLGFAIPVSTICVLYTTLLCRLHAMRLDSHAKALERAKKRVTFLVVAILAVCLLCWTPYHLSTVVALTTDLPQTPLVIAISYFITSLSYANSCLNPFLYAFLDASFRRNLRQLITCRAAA
TAAR1 antag – human TAAR1 antagonists, primary screen, Fluo-8 calcium fluorescence, CHO RD-HGA16 cells; antagonist; 360,000 compounds, 1.5% hits; inhibition, % at 3 µM;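 active = inhibition above a per-plate cutoff, the mean inhibition of test compounds on that plate plus 3 SD, cut at about 49% in these data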;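 also: 0% = DMSO plus EC80 beta-PEA response and 100% = DMSO alone without agonist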
Target sequence (Q96RJ0 whole entry, looked up): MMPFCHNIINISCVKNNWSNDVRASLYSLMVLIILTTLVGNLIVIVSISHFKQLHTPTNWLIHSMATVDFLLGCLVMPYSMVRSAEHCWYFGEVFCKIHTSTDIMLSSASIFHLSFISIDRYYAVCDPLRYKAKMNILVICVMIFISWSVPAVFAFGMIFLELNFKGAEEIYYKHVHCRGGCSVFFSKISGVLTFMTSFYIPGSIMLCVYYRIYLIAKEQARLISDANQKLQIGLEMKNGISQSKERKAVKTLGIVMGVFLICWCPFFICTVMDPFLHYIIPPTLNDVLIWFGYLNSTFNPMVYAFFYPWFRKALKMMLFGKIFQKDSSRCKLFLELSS
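Test system: hTAAR1-expressing CHO RD-HGA16 cells, Gα16-coupled; Probe or stimulus: EC80 β-phenethylamine stimulus; Compound dosing: single nominal final test compound concentration of 3 µM; Timing: 140 s kinetic read after compound, 140 s after agonist; Signal: Fluo-8 calcium-sensitive fluorescence; Measure: % inhibition of agonist calcium response; Controls: DMSO and EC80 PEA controls.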
TAAR1 ag – human TAAR1 agonists, primary screen, Fluo-8 calcium fluorescence, CHO RD-HGA16 cells | Trace amine-associated receptor 1 (Homo sapiens), Q96RJ0 | vehicle wells 0%, saturating PEA agonist 100% | activation, % at 3 µM | 360,000 compounds, 0.99% hits | AID 624467, 2012;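 active = activation above the mean activation of all test compounds in the run plus 3 SD, cut at about 38% in these data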
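Signal – calcium-sensitive Fluo-8 signal, excitation 470-495, emission 515-575 nm · System – RD-HGA16 (CHO) cells co-expressing Gα16 and hTAAR1 · Incubation – 17-24 h seeding, 75 min 37 °C dye, 30 min RT · Compound dosing – 3 µM single concentration · Repeats – no replicates (n 1)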
OX1R antag-2 – antagonists of human orexin 1 receptor (OX1R). Orexin/Hypocretin receptor type 1 (Homo sapiens), O43613. OX1R-expressing cells, FRET antagonist read-out. inhibition, % at 6.6 µM. 330,000 compounds, 1.8% hits; in the data active = inhibition mostly above about 38%, no sharp cut-off; inactive = mostly below about 40%;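 also: 0% = agonist challenge alone and 100% = reference antagonist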
CHO parental Ca – ATP-evoked calcium signal inhibitors, parental CHO, primary screen, counter-screen for OX1R antagonist project, cell-based, fluorescence, Fluo-8 calcium dye. parental CHO-K1, ATP-induced calcium, Fluo-8 fluorescence. inhibition, % at 5.6 µM. 330,000 compounds, 0.63% hits. AID 463079, 2010;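 active = inhibition above that plate's mean sample inhibition plus 3 SD, cut at about 26% in these data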;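 also: 0% = ATP-challenged DMSO wells and 100% = DMSO wells without ATP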
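Assay system: parental CHO cells; Read-out basis: percent inhibition of ATP-evoked calcium rise, normalized to controls; Benchmarks: ATP and no-ATP DMSO wells; Compound dosing: single nominal dose of 5.6 µM per compound; Signal: Fluo-8 calcium dye fluorescence; Also added: ATP as calcium-mobilizing challenge; Repeats: singlicate.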
GPR7 antag conf – GPR7 receptor antagonists, confirmation, cell-based, fluorescence, single concentration; GPR7-expressing cells, calcium fluorescence antagonist mode; inhibition, % at 4.4 µM; 2,400 compounds, 52% hits; shares compounds with GPR7 antagonist; in the data active = inhibition above about 24%;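 also: stimulated with the GPR7 agonist NPW; 0% = agonist plus vehicle and 100% = vehicle alone without agonist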
MCHR1 antag – MCHR1 antagonists in cells, counter-screen for GPR7 antagonist project, cell-based, fluorescence, human; 2,400 compounds, 62% hits; inhibition, % at 4.4 µM; MCHR1-expressing cells, fluorescence antagonist assay; shares compounds with GPR7 antagonist; in the data active = inhibition above about 22%;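 also: 0% = vehicle with agonist and 100% = vehicle without agonist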
Active calls of the source: *; nt = no result shown.

SMILES	OX1R antag-1	GPR7 antagonist	TAAR1 antag	TAAR1 ag	OX1R antag-2	CHO parental Ca	GPR7 antag conf	MCHR1 antag
CCC(C)(C(=O)NC1CCCC1)N(Cc1cccs1)C(=O)c1ccc2c(c1)OCO2 (configuration not stated)	3	29*	9	-1	15	-19	29*	25*
CCOC(=O)[C@]12CCCC=C1N(Cc1ccc3c(c1)OCO3)C(=O)[C@H](CC(=O)NCCCN1CCCC1=O)C2	nt	nt	-9	1	nt	nt	nt	nt
COc1ccccc1NC(=O)Nc1nc(CC(=O)NCc2ccccn2)cs1	-28	nt	45	10	5	-24	nt	nt
O=C(N[C@@H](Cc1cccnc1)C(=O)N1CCC[C@H]1C(=O)NC1CCCC1)C1CCCC1	nt	nt	-3	0	nt	nt	nt	nt
O=C(O)c1ccccc1Nc1ccc([N+](=O)[O-])cc1	1	-2	4	-2	10	-10	nt	nt
CC(O)CNc1ccc(-c2nn(C)c(=O)c3ccccc23)cc1[N+](=O)[O-] (configuration not stated)	-25	-7	2	0	33	-12	nt	nt
Cc1ccccc1C(=O)N1CCC[C@@H]1C(=O)N1CCC[C@H]1C(=O)NCc1ccncc1	nt	nt	-17	0	nt	nt	nt	nt
COC(=O)c1sc(N)c(C(=O)OC)c1COC(=O)c1c(C)noc1C	-25	23*	-13	6	8	-8	9	15
Cc1ccc(-c2nc(C(=O)NCCCN(C)C)cc3c2[nH]c2ccccc23)cc1	-15	10	-13	-1	10	-1	nt	nt
O=C1NC(=S)S/C1=C\c1coc2ccc(O)cc2c1=O	1	21*	-15	4	37	-11	17	16
CN(C)S(=O)(=O)Oc1ccsc1C(=O)Nc1ccc(Cl)c(Cl)c1	-9	28*	23	16	7	-19	21	58*
COC(=O)[C@@]12C[C@@H](CC(=O)N3CCN(C(=O)C4CC4)CC3)C(=O)N(CCc3ccc(OC)c(OC)c3)C1=CCC(C)(C)C2	nt	nt	2	3	nt	nt	nt	nt
CCCCCCCCN1C(=O)[C@H](CC(=O)NCCCOC)C[C@@]2(C(=O)OC)CCCCC=C12	nt	nt	6	1	nt	nt	nt	nt
CCNC(=S)N1CCN(c2ccc([N+](=O)[O-])cc2)CC1	-20	27*	-2	12	47	-5	10	12
CC(C)c1ccccc1NC(=O)Cn1c(-c2ccccc2Cl)nc2ccccc21	-25	23*	-2	1	19	8	16	16
CC(NC(=O)Cc1cccc(C(F)(F)F)c1)c1ccc(F)cc1 (configuration not stated)	-19	27*	5	5	11	-5	7	15
CCOc1ncccc1C(=O)N1CCN(c2cccc(C)c2C)CC1	nt	28*	-2	18	nt	nt	20	34*
CC(C)Oc1cccc(-c2cc(C(=O)N3CCN(S(C)(=O)=O)CC3)c3ccccc3n2)c1	-40	-6	43	19	26	-16	nt	nt
CCCCOCCCNC(=O)C[C@H]1C[C@@]2(C(=O)OC)C(=C[C@H](COCc3ccccc3)O[C@@H]2C)N(CCC2=CCCCC2)C1=O	nt	nt	-24	-3	nt	nt	nt	nt
O=C(NCc1ccccc1)[C@@H]1CCCN1C(=O)[C@H]1CCCN1C(=O)c1ccc(Cl)c(Cl)c1	nt	nt	6	1	nt	nt	nt	nt
Cc1ccc(/C=C2\SC(N3CCCCC3)=NC2=O)cc1	-11	-7	-18	1	16	-14	nt	nt
CC(C)(C)c1ccc(-c2nc(NCc3cccnc3)c3ccccc3n2)cc1	-60	23*	-16	3	5	-20	41*	30*
O=C(Nc1cccc2ccccc12)c1ccc([N+](=O)[O-])cc1	-6	42*	-7	6	36	-4	6	18
Cc1cccc(S(=O)(=O)NC(=O)C2(C)CCN2C(=O)Cc2cc(F)ccc2F)c1 (configuration not stated)	nt	nt	0	0	nt	nt	nt	nt
CCC(=O)N1CCN(c2ccccc2NC(=O)COc2cc(C)ccc2C(C)C)CC1	-23	34*	18	18	1	-28	27*	51*
SMILES	OX1R antag-1	GPR7 antagonist	TAAR1 antag	TAAR1 ag	OX1R antag-2	CHO parental Ca	GPR7 antag conf	MCHR1 antag
COCCn1c(SCC(=O)N(C)c2ccccc2)nc2c([nH]c3ccccc32)c1=O	-16	31*	28	5	24	-28	-19	-2
CCCCCCCCC(c1nc2ccccc2[nH]1)N1CCN=C(c2ccccc2)C1=O (configuration not stated)	nt	nt	38	1	nt	nt	nt	nt
Cc1ccc(OCCCC(=O)N(C)CC(=O)Nc2ccccc2Br)cc1	-17	nt	-13	0	12	-21	nt	nt
O=C(Nc1ccc(Cl)c(Cl)c1)c1ccc2c(c1)OCO2	-9	27*	10	3	21	-7	13	32*
CCOC(=O)c1ccc(NC(=O)Cn2nnc(-c3ccccc3F)n2)cc1	-12	-3	-24	7	23	-9	nt	nt
O=S1(=O)N[C@@H](Cc2ccccc2)COc2cc(N3CCCCC3)ccc21	nt	nt	1	-1	nt	nt	nt	nt
O=C(c1ccc2c(c1)OCO2)N(CC1CCCO1)C1(C(=O)NC2CCCC2)CCCCC1 (configuration not stated)	-20	32*	-7	2	10	-18	31*	17
COc1cc(/C=C2/C(=N)N3C=CSC3=NC2=O)ccc1OCCCOc1c(C)cccc1C	-16	-1	44	0	-1	-19	nt	nt
CCOC(=O)Cc1csc(NC(=O)c2ccc([N+](=O)[O-])cc2[N+](=O)[O-])n1	-25	-20	-18	7	45	5	nt	nt
CCC(Oc1ccccc1)C(=O)Nc1ccc(S(=O)(=O)NCC2CCCO2)cc1 (configuration not stated)	8	23*	-1	36	8	7	-13	34*
S=C(NCc1ccccc1)Nc1ccc(Cl)cc1	11	21*	32	7	13	13	18	43*
